Reference: ChEMBL document CHEMBL2401736, “HCV NS5A replication complex inhibitors. Part 5: discovery of potent and pan-genotypic glycinamide cap derivatives” (Bioorg Med Chem Lett, 2013)

Columns and labels:
[1] = test system: Hepatitis C virus; experiment: Antiviral activity against Hepatitis C virus genotype 1a by ELISA; type: functional, organism-based, Hepacivirus hominis, subtype 1a
Procedure, shortened: (§1)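 EC50 values are means of at least two experiments, with at most threefold variation between them.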

[2] = test system: Hepatitis C virus; experiment: Antiviral activity against Hepatitis C virus genotype 1b by FRET assay; type: functional, organism-based, Hepacivirus hominis; procedure, shortened: as §1
[3] = test system: Bovine viral diarrhea virus 1; experiment: Antiviral activity against Bovine viral diarrhea virus by luciferase assay; type: functional, organism-based; procedure, shortened: as §1
[4] = test system: Hepatitis C virus; experiment: Antiviral activity against Hepatitis C virus genotype 4a; type: functional, organism-based, Hepacivirus hominis
[5] = test system: Hepatitis C virus; experiment: Antiviral activity against Hepatitis C virus genotype 2a NIH; type: functional, organism-based, Hepacivirus hominis; settings: subtype 2a NIH
[6] = test system: Hepatitis C virus; experiment: Antiviral activity against Hepatitis C virus genotype 3a YH; type: functional, organism-based, Hepacivirus hominis; settings: subtype 3a YH
[7] = test system: Hepatitis C virus; experiment: Antiviral activity against Hepatitis C virus genotype 3a; type: functional, organism-based, Hepacivirus hominis
[8] = test system: Hepatitis C virus; experiment: Antiviral activity against Hepatitis C virus genotype 5a; type: functional, organism-based, Hepacivirus hominis
[9] = Dissociation constant, pKa of the compound in MeOH/H2O at pH 2 to 11; type: physicochemical
Procedure, shortened: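 pKa found by potentiometric titration over pH 2–11 in varying MeOH/H2O mixtures.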

[10] = test system: Hepatitis C virus; experiment: Antiviral activity against Hepatitis C virus genotype 1b harboring NS5A L31V/Y93H double mutant by FRET assay; type: functional, organism-based, Hepacivirus hominis
[11] = test system: Hepatitis C virus; experiment: Ratio of EC50 for Hepatitis C virus genotype 1b harboring NS5A L31V/Y93H double mutant to EC50 for Hepatitis C virus genotype 1b; type: functional, Hepacivirus hominis
[12] = Bovine viral diarrhea virus isolates and strains

EC50 ([1]; Hepatitis C virus, subtype 1a) [nM]	EC50 ([2]; Hepatitis C virus, genotype 1b) [nM]	EC50 [3, 12] [nM]	Compound	further results
< 4.6	< 4.6	1900	CN(C)[C@@H](C(=O)N1CCC[C@H]1C(=O)Nc1ccc(C#Cc2ccc(NC(=O)[C@@H]3CCCN3C(=O)[C@@H](c3ccccc3)N(C)C)cc2)cc1)c1ccccc1	
1290	< 4.6	1730	CN(C)[C@H](Cc1ccccc1)C(=O)N1CCC[C@H]1C(=O)Nc1ccc(C#Cc2ccc(NC(=O)[C@@H]3CCCN3C(=O)[C@@H](Cc3ccccc3)N(C)C)cc2)cc1	
> 9400	< 4.6	> 10000	N[C@H](C(=O)N1CCC[C@H]1C(=O)Nc1ccc(C#Cc2ccc(NC(=O)[C@@H]3CCCN3C(=O)[C@@H](N)c3ccccc3)cc2)cc1)c1ccccc1	
245	0.002	> 10000	CC(C)(C)OC(=O)N[C@@H](C(=O)N1CCC[C@H]1C(=O)Nc1ccc(C#Cc2ccc(NC(=O)[C@@H]3CCCN3C(=O)[C@H](NC(=O)OC(C)(C)C)c3ccccc3)cc2)cc1)c1ccccc1	
910	< 4.6	3760	N[C@@H](C(=O)N1CCC[C@H]1C(=O)Nc1ccc(C#Cc2ccc(NC(=O)[C@@H]3CCCN3C(=O)[C@H](N)c3ccccc3)cc2)cc1)c1ccccc1	
37	0.42	> 10000	CC(=O)N1CCN(C(C(=O)N2CCC[C@H]2C(=O)Nc2ccc(C#Cc3ccc(NC(=O)[C@@H]4CCCN4C(=O)C(c4ccccc4)N4CCN(C(C)=O)CC4)cc3)cc2)c2ccccc2)CC1 (some centres not stated)	
1.4	0.094	3280	O=C(Nc1ccc(C#Cc2ccc(NC(=O)[C@@H]3CCCN3C(=O)C(c3ccccc3)N3CC[C@@H](O)C3)cc2)cc1)[C@@H]1CCCN1C(=O)C(c1ccccc1)N1CC[C@@H](O)C1 (some centres not stated)	
628	< 4.6	1200	CN(C)[C@H](C(=O)N1CCC[C@H]1C(=O)Nc1ccc(C#Cc2ccc(NC(=O)[C@@H]3CCCN3C(=O)[C@H](c3ccccc3)N(C)C)cc2)cc1)c1ccccc1	
		> 10000	CC(=O)N(C)C(C(=O)N1CCC[C@H]1C(=O)Nc1ccc(C#Cc2ccc(NC(=O)[C@@H]3CCCN3C(=O)C(c3ccccc3)N(C)C(C)=O)cc2)cc1)c1ccccc1 (single isomer, unassigned; diastereomer 2)	EC50 [1]: > 5000 nM; EC50 [2]: 632 nM
7.9	≤ 0.13	2790	CCN(C)C(C(=O)N1CCC[C@H]1C(=O)Nc1ccc(C#Cc2ccc(NC(=O)[C@@H]3CCCN3C(=O)C(c3ccccc3)N(C)CC)cc2)cc1)c1ccccc1 (some centres not stated)	
3	0.5	> 10000	O=C(Nc1ccc(C#Cc2ccc(NC(=O)[C@@H]3CCCN3C(=O)C(c3ccccc3)N3CC[C@H](O)C3)cc2)cc1)[C@@H]1CCCN1C(=O)C(c1ccccc1)N1CC[C@H](O)C1 (some centres not stated)	
114	0.018	> 10000	CCOC(=O)N[C@@H](C(=O)N1CCC[C@H]1C(=O)Nc1ccc(C#Cc2ccc(NC(=O)[C@@H]3CCCN3C(=O)[C@H](NC(=O)OCC)c3ccccc3)cc2)cc1)c1ccccc1	
88	0.16	> 10000	CCCOC(=O)N[C@@H](C(=O)N1CCC[C@H]1C(=O)Nc1ccc(C#Cc2ccc(NC(=O)[C@@H]3CCCN3C(=O)[C@H](NC(=O)OCCC)c3ccccc3)cc2)cc1)c1ccccc1	
3240	500	1490	CN(C)[C@@H](Cc1ccccc1)C(=O)N1CCC[C@H]1C(=O)Nc1ccc(C#Cc2ccc(NC(=O)[C@@H]3CCCN3C(=O)[C@H](Cc3ccccc3)N(C)C)cc2)cc1	
70	0.002	> 10000	CC(C)C(=O)N[C@@H](C(=O)N1CCC[C@H]1C(=O)Nc1ccc(C#Cc2ccc(NC(=O)[C@@H]3CCCN3C(=O)[C@H](NC(=O)C(C)C)c3ccccc3)cc2)cc1)c1ccccc1	
71	< 4.6	> 10000	CS(=O)(=O)N[C@@H](C(=O)N1CCC[C@H]1C(=O)Nc1ccc(C#Cc2ccc(NC(=O)[C@@H]3CCCN3C(=O)[C@H](NS(C)(=O)=O)c3ccccc3)cc2)cc1)c1ccccc1	
137	0.28	> 10000	CC(C)OC(=O)N[C@@H](C(=O)N1CCC[C@H]1C(=O)Nc1ccc(C#Cc2ccc(NC(=O)[C@@H]3CCCN3C(=O)[C@H](NC(=O)OC(C)C)c3ccccc3)cc2)cc1)c1ccccc1	
> 10000	< 4.6	> 10000	CC(C)(C)OC(=O)N[C@H](C(=O)N1CCC[C@H]1C(=O)Nc1ccc(C#Cc2ccc(NC(=O)[C@@H]3CCCN3C(=O)[C@@H](NC(=O)OC(C)(C)C)c3ccccc3)cc2)cc1)c1ccccc1	

Second part, the compound before the results:

Compound	EC50 ([1]; Hepatitis C virus, subtype 1a) [nM]	EC50 ([2]; Hepatitis C virus, genotype 1b) [nM]	EC50 [3, 12] [nM]	further results
O=C(Nc1ccc(/C=C/c2ccc(NC(=O)[C@@H]3CCCN3C(=O)c3nccc4ccccc34)cc2)cc1)[C@@H]1CCCN1C(=O)c1nccc2ccccc12	390	22	> 10000	
O=C(Nc1ccc(C#Cc2ccc(NC(=O)[C@@H]3CCCN3C(=O)C(c3ccccc3)N3CCC(O)CC3)cc2)cc1)[C@@H]1CCCN1C(=O)C(c1ccccc1)N1CCC(O)CC1 (single isomer, unassigned; diastereomer 2)				EC50 [1]: 600 nM; EC50 [2]: 4.6 nM; EC50 [3]: 2970 nM
O=C(Nc1ccc(/C=C/c2ccc(NC(=O)[C@@H]3CCCN3C(=O)[C@@H](O)C3CCCCC3)cc2)cc1)[C@@H]1CCCN1C(=O)[C@@H](O)C1CCCCC1	970	63	6740	
CN1CCN(C(C(=O)N2CCC[C@H]2C(=O)Nc2ccc(C#Cc3ccc(NC(=O)[C@@H]4CCCN4C(=O)C(c4ccccc4)N4CCN(C)CC4)cc3)cc2)c2ccccc2)CC1 (single isomer, unassigned; diastereomer 2)				EC50 [1]: 2700 nM; EC50 [2]: 4.4 nM; EC50 [3]: 1360 nM
COc1cccc2c(C(=O)N3CCC[C@H]3C(=O)Nc3ccc(/C=C/c4ccc(NC(=O)[C@@H]5CCCN5C(=O)c5nc(Cl)cc6c(OC)cccc56)cc4)cc3)nc(Cl)cc12	19	7.1	> 10000	EC50 [4]: > 10000 nM; EC50 [5]: 14 nM; EC50 [6]: 74.9 nM; EC50 [7]: 3.2 nM; EC50 [8]: 3 nM
CC(=O)N(C)C(C(=O)N1CCC[C@H]1C(=O)Nc1ccc(C#Cc2ccc(NC(=O)[C@@H]3CCCN3C(=O)C(c3ccccc3)N(C)C(C)=O)cc2)cc1)c1ccccc1 (single isomer, unassigned; diastereomer 1)				EC50 [1]: 2450 nM; EC50 [2]: 57 nM
O=C(Nc1ccc(/C=C/c2ccc(NC(=O)[C@@H]3CCCN3C(=O)Cc3ccccc3)cc2)cc1)[C@@H]1CCCN1C(=O)Cc1ccccc1	> 10000	0.086	> 10000	EC50 [4]: 0.16 nM; EC50 [5]: 260 nM; EC50 [6]: > 3000 nM; EC50 [7]: 0.3 nM; EC50 [8]: < 0.23 nM
O=C1CN(C(C(=O)N2CCC[C@H]2C(=O)Nc2ccc(C#Cc3ccc(NC(=O)[C@@H]4CCCN4C(=O)C(c4ccccc4)N4CCNC(=O)C4)cc3)cc2)c2ccccc2)CCN1 (some centres not stated)	388	< 4.6		pKa [9]: 2.5
O=C(Nc1ccc(/C=C/c2ccc(NC(=O)[C@@H]3CCCN3C(=O)[C@H](O)C3CCCCC3)cc2)cc1)[C@@H]1CCCN1C(=O)[C@H](O)C1CCCCC1	4650	< 4.6	> 10000	
C[C@@](O)(C(=O)N1CCC[C@H]1C(=O)Nc1ccc(Br)cc1)c1ccccc1	> 1300	380		
CN(C)C(C)(C(=O)N1CCC[C@H]1C(=O)Nc1ccc(C#Cc2ccc(NC(=O)[C@@H]3CCCN3C(=O)C(C)(c3ccccc3)N(C)C)cc2)cc1)c1ccccc1 (stereo in doubt; 5l.1)				EC50 [1]: 100 nM; EC50 [3]: 697 nM
O=C(Nc1ccc(C#Cc2ccc(NC(=O)[C@@H]3CCCN3C(=O)[C@@H](c3ccccc3)N3CCOCC3)cc2)cc1)[C@@H]1CCCN1C(=O)[C@@H](c1ccccc1)N1CCOCC1	125	< 4.6	> 10000	pKa [9]: 4.6
COC(=O)N[C@@H](C(=O)N1CCC[C@H]1C(=O)Nc1ccc(C#Cc2ccc(NC(=O)[C@@H]3CCCN3C(=O)[C@H](NC(=O)OC)c3ccccc3)cc2)cc1)c1ccccc1	26	0.013	> 10000	EC50 [10]: 382 nM
O=C(Nc1ccc(C#Cc2ccc(NC(=O)[C@@H]3CCCN3C(=O)[C@@H](c3ccccc3)N3CCCC3)cc2)cc1)[C@@H]1CCCN1C(=O)[C@@H](c1ccccc1)N1CCCC1	19	< 4.6	1380	pKa [9]: 8.1
C[C@H](C(=O)N1CCC[C@H]1C(=O)Nc1ccc(/C=C/c2ccc(NC(=O)[C@@H]3CCCN3C(=O)[C@@H](C)c3ccccc3)cc2)cc1)c1ccccc1	> 10000		> 10000	
C[C@@H](C(=O)N1CCC[C@H]1C(=O)Nc1ccc(/C=C/c2ccc(NC(=O)[C@@H]3CCCN3C(=O)[C@H](C)c3ccccc3)cc2)cc1)c1ccccc1	772		2500	
O=C(C(=O)N1CCC[C@H]1C(=O)Nc1ccc(/C=C/c2ccc(NC(=O)[C@@H]3CCCN3C(=O)C(=O)c3ccccc3)cc2)cc1)c1ccccc1	447	4.6	> 10000	
O=C(Nc1ccc(C#Cc2ccc(NC(=O)[C@@H]3CCCN3C(=O)C(c3ccccc3)N3CCC(O)CC3)cc2)cc1)[C@@H]1CCCN1C(=O)C(c1ccccc1)N1CCC(O)CC1 (stereo in doubt; 5g.1)				EC50 [10]: 12 nM; Ratio EC50 [11]: >90; EC50 [1]: 0.82 nM; pKa [9]: 6.8; EC50 [2]: < 0.13 nM; EC50 [4]: 0.042 nM; EC50 [5]: 0.083 nM; EC50 [6]: 5.4 nM; EC50 [7]: 0.037 nM; EC50 [3]: 6980 nM; EC50 [8]: 0.017 nM
CN(C)C(C)(C(=O)N1CCC[C@H]1C(=O)Nc1ccc(C#Cc2ccc(NC(=O)[C@@H]3CCCN3C(=O)C(C)(c3ccccc3)N(C)C)cc2)cc1)c1ccccc1 (single isomer, unassigned; diastereomer 2)		< 4.6	769	EC50 [1]: 1080 nM
